Screens (PubChem)
Tb MetRS inh: T. brucei MetRS inhibitors, primary screen, biochemical, luminescence; methionyl-tRNA synthetase (Trypanosoma brucei brucei); purified T. brucei MetRS, ATP depletion, Kinase-Glo luminescence; inhibition, % at 11.9 µM; actives 0.4% (n = 360,000);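 active = inhibition above a per-plate cutoff of the control wells' mean inhibition plus 3 SD, cut at about 5.5% in these data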
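Measured by: Kinase-Glo luciferase luminescence reporting remaining unconsumed ATP. Material: purified T. brucei MetRS enzyme. Doses: 11.9 µM compound single dose, 0.9% DMSO. Medium: HEPES buffer containing pyrophosphatase, BSA, spermine, DTT. Times: 15 min preincubation, 2 h reaction, all 25 °C. Reagent: methionine, ATP and bulk E. coli tRNA.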
Granule exo inh: LAMP-1 surface exposure blockers, TALL-104 cells – cell-based, flow cytometry, MLPCN library, primary screen | inhibition, % at 10 µM | TALL-104 LAMP-1 surface exposure; cells stimulated with thapsigargin and PMA | AID 651702, 2012 | actives 0.66% (n = 360,000);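 active = inhibition above about 55%, limit read from the data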
MC4R antagonist: MC4R antagonists of cAMP signaling, primary screen, cell-based, TR-FRET, antagonist arm of biased-ligand search. inhibition, % at 6.5 µM. actives 0.48% (n = 360,000). MC4R-expressing cells, MTII-stimulated cAMP, LANCE TR-FRET. Melanocortin receptor 4 (Homo sapiens), P32245;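 active = inhibition above its plate's cutoff, the mean of tested wells on that plate plus 3 SD, cut at about 29% in these data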
Target sequence (P32245 whole entry, looked up): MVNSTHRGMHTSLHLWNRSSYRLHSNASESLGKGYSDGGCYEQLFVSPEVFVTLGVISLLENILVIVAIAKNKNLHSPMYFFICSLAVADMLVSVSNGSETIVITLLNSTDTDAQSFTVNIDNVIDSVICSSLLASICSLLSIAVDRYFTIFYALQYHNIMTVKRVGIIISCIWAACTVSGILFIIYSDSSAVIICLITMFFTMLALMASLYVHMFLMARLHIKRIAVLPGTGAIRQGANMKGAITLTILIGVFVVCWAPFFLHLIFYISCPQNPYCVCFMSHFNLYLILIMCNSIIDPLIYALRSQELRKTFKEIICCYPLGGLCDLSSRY
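System: U2OS cells stably expressing human melanocortin 4 receptor (MC4R). Reagent: Melanotan II challenge after compound preincubation. Doses: 6.5 µM. Times: 30-min compound, 1-h challenge, 1-h detection, room temperature. Measured by: TR-FRET with Eu-cAMP and labeled anti-cAMP, 671 nm. Replicates: singlicate.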
MC4R ag barr: MC4R agonists recruiting beta-arrestin, primary screen, cell-based, luminescence, agonist arm of biased-ligand search; Melanocortin receptor 4 (Homo sapiens), P32245; U2OS MC4R beta-arrestin complementation; percent of melanotan II response, DMSO zero; activation, % at 8.9 µM; actives 0.98% (n = 360,000);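 active = activation above a per-plate cutoff, the mean activation of sample wells on that plate plus 3 SD, cut at about 8% in these data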
hiPSC survival: enhancers of single-cell hiPSC survival, primary screen, ATPlite luminescence. survival enhancement, % at 20 µM. actives 0.044% (n = 360,000). 100% = ROCK inhibitor wells, 0% = DMSO; in the data active = survival enhancement above about 18%;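 also: cells exposed to compounds for 16 hours before the ATP read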
ABCB6 inh 2: ABCB6 transporter inhibitors, primary screen, K562-ABCB6 cells, flow cytometry, MLPCN library | K562-ABCB6 porphyrin accumulation, 1 h; hits give low values | fluorescence ratio to DMSO, % at 10 µM | actives 0.19% (n = 360,000);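 active = fluorescence ratio to DMSO below 75%, the collection mean minus 3 SD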;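 also: signal is porphyrin accumulated inside mitochondria; lower ratio means ABCB6 inhibition with less porphyrin fluorescence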
U2OS cAMP counter: nonselective cAMP signaling inhibitors, parental cells, counter-screen for MC4R biased antagonist project, cell-based, TR-FRET, U2OS, forskolin, triplicate; actives 26% (n = 1,600); shares compounds with MC4R antagonist; LANCE TR-FRET; inhibition, % at 6.5 µM;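 active = mean inhibition over triplicates above the low-control well mean plus 3 SD, set per campaign, cut at about 13% in these data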;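 also: signal is single emission at 671 nm which falls as cellular cAMP rises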
MC4R cAMP antag: MC4R cAMP antagonists, retest, confirmation, cell-based, TR-FRET | shares compounds with MC4R antagonist | MC4R-expressing cells, MTII-stimulated cAMP | inhibition, % at 6.5 µM | actives 27% (n = 1,600); in the data active = inhibition above about 29%
Each line names hits and unclear results; the compound was inactive in the other large screens (follow-up assays come after a bar, where shown). Shown are actives, neighbours in structure and some others; about 2.6% of the full set was active somewhere.

Cc1ccc(CN2CCSc3ccc(C(=O)NC4CCN(Cc5ccccc5)CC4)cc32)cc1	none
CC(C)(C)c1ccc(Cn2nnc3c(=O)[nH]c(C4CCCN(C(=O)Cc5cccs5)C4)nc32)cc1 (stereo unspecified)	none
Cc1ccccc1Cn1nnc(-c2ccc(F)cc2)n1	none
COc1cc(NC(=O)CCS(=O)(=O)c2ccc3c(c2)n(C)c(=O)c(=O)n3C)cc(OC)c1	none
CCOC(=O)C1(Cc2cccc(F)c2)CCN(Cc2cnn(CC)c2C)CC1	none
Cc1ccc2nc(N(CCN3CCOCC3)C(=O)CCS(=O)(=O)c3ccccc3)sc2c1	none
COc1ccc(C[C@@H]2OC3(C=CC(=O)C=C3)O[C@H]2Cc2ccc(OC)cc2)cc1	Granule exo inh 95.7, MC4R antagonist 60.3 | U2OS cAMP counter 35.5 | MC4R cAMP antag 34.4
Cc1ccc(Sc2cnc(N)nc2C)cc1	MC4R antagonist 36.7 | U2OS cAMP counter inactive | MC4R cAMP antag inactive
Cc1cccc(OCC(=O)NCC(=O)N/N=C/c2ccccc2)c1	none
O=C(CSc1ccccn1)C12CC3CC(CC(C3)C1)C2	MC4R antagonist 31.5 | U2OS cAMP counter inactive | MC4R cAMP antag inactive
Cc1ccnc2nc(C(=O)OCC(=O)N3CCc4ccccc43)nn12	MC4R antagonist 33.8 | U2OS cAMP counter inactive | MC4R cAMP antag inactive
Cc1ccc(C)c(-c2cc(C(=O)Nc3cccc(C(=O)O)c3)c3ccccc3n2)c1	MC4R antagonist 35 | U2OS cAMP counter inactive | MC4R cAMP antag inactive
Cc1c(N=C2SCC(=O)N2/N=C/c2ccccc2Cl)c(=O)n(-c2ccccc2)n1C	none
COc1cc(C(=O)NNC(=O)CN2C(=O)NC(C)(c3ccc(C)cc3)C2=O)cc(OC)c1OC (stereo unspecified)	none
CC(C)Cn1c(CN2CCN(c3ccccc3F)CC2)nc2c1c(=O)[nH]c(=O)n2C	MC4R antagonist 28.6 | U2OS cAMP counter inactive | MC4R cAMP antag inactive
c1coc(-c2cc3nc(NCc4ccc5c(c4)OCO5)ccn3n2)c1	none
COc1ccc(O)c(/C=C2/SC(=S)N(Cc3ccccc3)C2=O)c1	none
Cc1cc(C(=O)COc2cc(F)ccc2[N+](=O)[O-])c(C)n1C1CC1	MC4R antagonist 29 | U2OS cAMP counter 19 | MC4R cAMP antag 48
CC(C)Oc1cccc(C(=O)Nc2nnc([C@H]3C[C@H](O)[C@@H](CO)O3)s2)c1	none
CC(C)c1ccc(OCC(=O)NC(=S)Nc2ccc3c4c(cccc24)CC3)cc1	MC4R antagonist 38.1 | U2OS cAMP counter 19.9 | MC4R cAMP antag 37.1
O=C(c1nc2ccccn2c1CNCCn1ccc2ccccc21)N1CCOCC1	MC4R antagonist 32 | U2OS cAMP counter inactive | MC4R cAMP antag inactive
Cc1ccc(NC(=O)c2cncc(Br)c2)cc1S(=O)(=O)N(C)C	MC4R antagonist 29 | U2OS cAMP counter inactive | MC4R cAMP antag inactive
N#Cc1c(SC(C(=O)O)c2ccccc2)nc2c(c1-c1cccs1)CCCC2 (stereo unspecified)	MC4R antagonist 31 | U2OS cAMP counter 18 | MC4R cAMP antag inactive
O=C1N(Cc2cccc(Cl)c2)C[C@@H]2C[C@@H](c3cccc4cccnc34)N3CCC[C@@]123	MC4R antagonist 34 | U2OS cAMP counter inactive | MC4R cAMP antag inactive
O=C(O)C12CC3CC(C1)CC(n1ncc(NCc4ccccc4)c(Cl)c1=O)(C3)C2	MC4R antagonist 32 | U2OS cAMP counter inactive | MC4R cAMP antag inactive
CC(C)(C)c1ccc(C(=O)O)c(C(=O)c2ccccc2)c1	MC4R antagonist 30.7 | U2OS cAMP counter inactive | MC4R cAMP antag inactive
CCC1CCCCN1S(=O)(=O)c1ccc(NC(=O)c2nc(S(C)(=O)=O)ncc2Cl)cc1 (stereo unspecified)	MC4R antagonist 83, ABCB6 inh 2 62 | U2OS cAMP counter inactive | MC4R cAMP antag 66
COc1cccc(Nc2nc(-c3sc(C)nc3C)cs2)c1	MC4R antagonist 29.0 | U2OS cAMP counter inactive | MC4R cAMP antag inactive
Cc1cc(C(=O)NCc2ccc(F)cc2)c2ccccc2n1	none
Cc1ccc(-n2nc3ccc(NC(=O)c4ccc5c(c4)OCO5)cc3n2)cc1	none
CSc1ccc(/C=C(\C#N)C(=O)NC2CCCCC2C)cc1 (stereo unspecified)	none
CCOc1cc(/C=C2\CN(C)C/C(=C\c3ccc(O)c(OCC)c3)C2=O)ccc1O	none
COc1ccc(CN(C)CC(O)COC(c2ccc(OC)cc2)c2ccc(OC)cc2)cc1 (stereo unspecified)	none
O=C(Cc1ccc(F)cc1)NCCc1ccc(F)cc1	none
COc1ccc([C@H]2CC(=O)C=C(c3ccc(F)nc3)C2)cc1OC	none
COc1ccc(NS(=O)(=O)c2ccc(-n3cnnn3)cc2)cc1OC	MC4R antagonist 29 | U2OS cAMP counter inactive | MC4R cAMP antag inactive
C/C(=N\NC(=O)c1ccc(O)cc1)c1cccc(NC(=O)c2ccccc2C)c1	none
O=C(Nc1cc(F)cc(F)c1)c1sc(Cl)nc1-c1ccccc1	MC4R antagonist 31.5 | U2OS cAMP counter inactive | MC4R cAMP antag inactive
CCn1nc(C)c(C2C(C#N)=C(N)Oc3n[nH]c(C)c32)c1C (stereo unspecified)	MC4R antagonist 31 | U2OS cAMP counter inactive | MC4R cAMP antag inactive
CSc1ccccc1NC(=O)Nc1cccc2ccccc12	none
COc1ccc(C(=O)N2CCCC(C(=O)N3CCN(c4ccccc4)CC3)C2)cc1 (stereo unspecified)	none
O=C1OCCC1Sc1nc2ccccc2n1Cc1ccccc1 (stereo unspecified)	MC4R antagonist 30.0 | U2OS cAMP counter inactive | MC4R cAMP antag 36.9
Cc1ccccc1NCC(=O)N/N=C\c1ccc2c(c1)OCO2	none
COc1cccc(C(C(=O)NC(C)(C)C)N(Cc2ccc(F)cc2)C(=O)CCC(=O)Nc2cc(C)on2)c1OC (stereo unspecified)	MC4R antagonist 29.7 | U2OS cAMP counter inactive | MC4R cAMP antag inactive
CCCCn1c(=O)[nH]c(=O)c2c1nc(-c1ccc(C#N)cc1)n2C1CCCC1	MC4R antagonist 28.5 | U2OS cAMP counter inactive | MC4R cAMP antag inactive
